Legend:
[1] = Drug concentration in C3H/HeJ mouse exhibiting decrease in GUSB activity assessed as level of aglycone curcumin in bone marrow at 500 mg/kg administered via oral gavage measured after 30 mins by LC-MS analysis; assay type: ADME, organism-based; conditions: in vivo, 0.5 h, read-out: Ct
Summary of the method: (§1)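 Oral gavage of curcumin, 500 mg/kg in DMSO, to C57BL/6J or C3H/HeJ mice, n=3–4/group. Serum and marrow were taken 30 min post-dose. Marrow pellets from leg centrifugation were resuspended in 50 mM sodium acetate pH 5 and kept 2 h on ice; supernatants were used. Aglycone curcumin and curcumin-glucuronide were quantified by LC/MS, with marrow values adjusted to pellet volume.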

[2] = Drug metabolism in C3H/HeJ mouse exhibiting decrease in GUSB activity assessed as level of curcumin-glucuronide in bone marrow at 500 mg/kg administered via oral gavage measured after 30 mins by LC-MS analysis; assay type: ADME, organism-based; conditions: read-out: Ct, in vivo, 0.5 h; summary of the method: as §1
RAW264.7 [3] = test: Inhibition of RANKL-induced osteoclastogenesis in murine RAW264.7 cells assessed as formation of TRAP positive multinucleated osteoclasts pretreated for 4 hrs followed by RANKL addition measured after 72 hrs; assay type: functional, cell-based; conditions: Mus musculus
Summary of the method: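 RAW 264.7 cells, used within 10 passages, were seeded at 5×10^3/well in DMEM with 10% FBS and allowed to adhere overnight at 37°C. Cells were pretreated 4 h with aglycone curcumin or curcumin-glucuronide, then given RANKL (50 ng/mL final) for 72 h. TRAP-positive multinucleated osteoclasts were counted, n=4/group.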

RAW264.7 [4] = test: Cytotoxicity against murine RAW264.7 cells assessed as effect on cell viability at 3 uM; assay type: cell-based; conditions: mouse, raw264.7, 3 µM
[5] = Half-life in C57BL/6J mouse serum at 500 mg/kg administered via oral gavage measured after 30 mins by LC-MS analysis; assay type: ADME, organism-based; conditions: in vivo, 0.5 h
Summary of the method: (§2)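 Female 4-week C57BL/6J mice given a single oral gavage of curcumin, 500 mg/kg in DMSO. Serum and bone marrow were collected under isoflurane at the indicated times up to 48 h, n=4/group. Total curcumin (aglycone plus glucuronide) was measured by LC/MS with d6-curcumin standards. PK parameters came from noncompartmental analysis after extravascular dosing.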

[6] = Half-life in C57BL/6J mouse bone marrow at 500 mg/kg administered via oral gavage measured after 30 mins by LC-MS analysis; assay type: ADME, organism-based; conditions: in vivo, 0.5 h; summary of the method: as §2
[7] = Tmax in C57BL/6J mouse serum at 500 mg/kg administered via oral gavage measured after 30 mins by LC-MS analysis; assay type: ADME, organism-based; summary of the method: as §2
[8] = Tmax in C57BL/6J mouse bone marrow at 500 mg/kg administered via oral gavage measured after 30 mins by LC-MS analysis; assay type: ADME, organism-based; summary of the method: as §2
[9] = Cmax in C57BL/6J mouse serum at 500 mg/kg administered via oral gavage measured after 30 mins by LC-MS analysis; assay type: ADME, organism-based; parameters: dose 500 mg/kg, route oral; summary of the method: as §2
[10] = Cmax in C57BL/6J mouse bone marrow at 500 mg/kg administered via oral gavage measured after 30 mins by LC-MS analysis; assay type: ADME, organism-based; parameters: dose 500 mg/kg, route oral; summary of the method: as §2
[11] = AUC (0 to 48 hrs) in C57BL/6J mouse serum at 500 mg/kg administered via oral gavage measured after 30 mins by LC-MS analysis; assay type: ADME, organism-based; parameters: time < 48 hr, dose 500 mg/kg, route oral; summary of the method: as §2
[12] = AUC (0 to 48 hrs) in C57BL/6J mouse bone marrow at 500 mg/kg administered via oral gavage measured after 30 mins by LC-MS analysis; assay type: ADME, organism-based; parameters: time < 48 hr, dose 500 mg/kg, route oral; summary of the method: as §2
[13] = AUC (0 to infinity) in C57BL/6J mouse serum at 500 mg/kg administered via oral gavage measured after 30 mins by LC-MS analysis; assay type: ADME, organism-based; parameters: dose 500 mg/kg, route oral, time infinity; summary of the method: as §2
[14] = AUC (0 to infinity) in C57BL/6J mouse bone marrow at 500 mg/kg administered via oral gavage measured after 30 mins by LC-MS analysis; assay type: ADME, organism-based; parameters: dose 500 mg/kg, route oral, time infinity; summary of the method: as §2
[15] = Ratio of AUC (0 to 48 hrs) in C57BL/6J mouse serum to AUC (0 to 48 hrs) in C57BL/6J mouse bone marrow at 500 mg/kg administered via oral gavage; assay type: ADME, organism-based; conditions: in vivo
[16] = Ratio of AUC (0 to infinity) in C57BL/6J mouse serum to AUC (0 to infinity) in C57BL/6J mouse bone marrow at 500 mg/kg administered via oral gavage; assay type: ADME, organism-based; conditions: in vivo
[17] = Ratio of drug concentration in C57BL/6J mouse bone marrow to drug concentration in C57BL/6J mouse serum; assay type: ADME
[18] = Prodrug conversion in C57BL/6J mouse serum assessed as effect on aglycone curcumin level at 500 mg/kg administered via oral gavage incubated for 30 mins followed by resuspension in sodium acetate buffer at pH 5 measured after 2 hrs in presence of saccharolactone by LC-MS analysis; assay type: ADME, organism-based; conditions: in vivo, pH 5, 500 mg/kg
[19] = Prodrug conversion in C57BL/6J mouse bone marrow assessed as beta-glucuronidase mediated effect on aglycone curcumin level at 500 mg/kg administered via oral gavage incubated for 30 mins followed by resuspension in sodium acetate buffer at pH 5 measured after 2 hrs in presence of saccharolactone by LC-MS analysis; assay type: ADME, organism-based; conditions: in vivo, pH 5, 500 mg/kg
Summary of the method: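 C57BL/6J mice were gavaged with curcumin at 500 mg/kg, and marrow was harvested 30 min later. Marrow was resuspended in 50 mM sodium acetate pH 5 with or without 10 mM saccharolactone, or mice received saccharolactone 1 g/kg ip in saline 1 h before curcumin. Suspensions were kept 2 h on ice, and aglycone curcumin (% of total) was measured by LC/MS, n=3–4/group.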

[20] = Drug metabolism in C57BL/6J mouse assessed as level of curcumin-glucuronide in serum at 500 mg/kg administered via oral gavage measured after 30 mins by LC-MS analysis; assay type: ADME, organism-based; conditions: in vivo, 0.5 h, read-out: Ct; summary of the method: as §1
[21] = Drug metabolism in C57BL/6J mouse assessed as level of curcumin-glucuronide in bone marrow at 500 mg/kg administered via oral gavage measured after 30 mins by LC-MS analysis; assay type: ADME, organism-based; conditions: in vivo, 0.5 h, read-out: Ct; summary of the method: as §1
[22] = Drug concentration in C57BL/6J mouse assessed as level of aglycone curcumin in serum at 500 mg/kg administered via oral gavage measured after 30 mins by LC-MS analysis; assay type: ADME, organism-based; conditions: in vivo, 0.5 h, read-out: Ct; summary of the method: as §1
[23] = Drug concentration in C57BL/6J mouse assessed as level of aglycone curcumin in bone marrow at 500 mg/kg administered via oral gavage measured after 30 mins by LC-MS analysis; assay type: ADME, organism-based; conditions: in vivo, 0.5 h, read-out: Ct; summary of the method: as §1
[24] = Drug metabolism in C3H/HeJ mouse exhibiting decrease in GUSB activity assessed as level of curcumin-glucuronide in serum at 500 mg/kg administered via oral gavage measured after 30 mins by LC-MS analysis; assay type: ADME, organism-based; conditions: in vivo, 0.5 h, read-out: Ct; summary of the method: as §1
[25] = Drug metabolism in C57BL/6J mouse assessed as level of curcumin-glucuronide in serum at 100 mg/kg, ip measured after 20 mins by LC-MS analysis; assay type: ADME, organism-based; conditions: in vivo, read-out: Ct
Summary of the method: (§3)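 Curcumin at 100 mg/kg in DMSO was given ip to 15-week C57BL/6J, C3H/HeJ or mps/mps (GUSB-null) mice, n=3–4/group. Serum and marrow were harvested 20 min later. Marrow was resuspended in 50 mM sodium acetate pH 5 for 2 h on ice. Aglycone and glucuronidated curcumin were measured by LC/MS, with marrow values corrected to the original pellet volume.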

[26] = Drug metabolism in C57BL/6J mouse assessed as level of curcumin-glucuronide in bone marrow at 100 mg/kg, ip measured after 20 mins by LC-MS analysis; assay type: ADME, organism-based; conditions: in vivo, read-out: Ct; summary of the method: as §3
[27] = Drug concentration in C57BL/6J mouse assessed as level of aglycone curcumin in serum at 100 mg/kg, ip measured after 20 mins by LC-MS analysis; assay type: ADME, organism-based; conditions: in vivo, read-out: Ct; summary of the method: as §3
[28] = Drug concentration in C57BL/6J mouse assessed as level of aglycone curcumin in bone marrow at 100 mg/kg, ip measured after 20 mins by LC-MS analysis; assay type: ADME, organism-based; conditions: in vivo, read-out: Ct; summary of the method: as §3
[29] = Drug metabolism in C3H/HeJ mouse exhibiting decrease in GUSB activity assessed as level of curcumin-glucuronide in serum at 100 mg/kg, ip measured after 20 mins by LC-MS analysis; assay type: ADME, organism-based; conditions: in vivo, read-out: Ct; summary of the method: as §3
[30] = Drug concentration in C3H/HeJ mouse exhibiting decrease in GUSB activity assessed as level of aglycone curcumin in serum at 100 mg/kg, ip measured after 20 mins by LC-MS analysis; assay type: ADME, organism-based; conditions: in vivo, read-out: Ct; summary of the method: as §3
[31] = Drug concentration in C3H/HeJ mouse exhibiting decrease in GUSB activity assessed as level of curcumin-glucuronide in bone marrow at 100 mg/kg, ip measured after 20 mins by LC-MS analysis; assay type: ADME, organism-based; conditions: in vivo, read-out: Ct; summary of the method: as §3
[32] = Drug concentration in C3H/HeJ mouse exhibiting decrease in GUSB activity assessed as level of aglycone curcumin in bone marrow at 100 mg/kg, ip measured after 20 mins by LC-MS analysis; assay type: ADME, organism-based; conditions: in vivo, read-out: Ct; summary of the method: as §3
[33] = Drug metabolism in mps/mps mutant mouse assessed as level of curcumin-glucuronide in serum at 100 mg/kg, ip measured after 20 mins by LC-MS analysis; assay type: ADME, organism-based; conditions: in vivo, read-out: Ct; summary of the method: as §3
[34] = Drug concentration in mps/mps mutant mouse assessed as level of aglycone curcumin in serum at 100 mg/kg, ip measured after 20 mins by LC-MS analysis; assay type: ADME, organism-based; conditions: in vivo, read-out: Ct; summary of the method: as §3
[35] = Drug concentration in mps/mps mutant mouse assessed as level of aglycone curcumin in bone marrow at 100 mg/kg, ip measured after 20 mins by LC-MS analysis; assay type: ADME, organism-based; conditions: in vivo, read-out: Ct; summary of the method: as §3

`COc1cc(/C=C/C(=O)CC(=O)/C=C/c2ccc(O)c(OC)c2)ccc1O` [CURCUMIN] gave a concentration [1] of 470 nM, a concentration [2] of 1190 nM and an IC50 (RAW264.7 [3]) of 3000 nM. For the same compound, the Activity (RAW264.7 [4]) was “Non-Toxic”, the t1/2 [5] was 264 min and the t1/2 [6] was 468 min. It also gave a Tmax [7] of 30 min, a Tmax [8] of 30 min and a Cmax [9] of 106000 nM. For the same compound, the Cmax [10] was 5900 nM, the AUC(0-t) at 48 h [11] was 487 µM·h and the AUC(0-t) at 48 h [12] was 48 µM·h. It also gave an AUC(0-inf) [13] of 488 µM·h, an AUC(0-inf) [14] of 48.3 µM·h and a Ratio [15] of 10. The Ratio [16] was 10, the Kp [17] was 3 and the Drug metabolism [18] was “Metabolite_Detected”. For the same compound, the Drug metabolism [19] was “Metabolite_Detected”, the concentration [20] was 82700 nM and the concentration [21] was 360 nM. The concentration [22] was 170 nM, the concentration [23] was 1140 nM and the concentration [24] was 80000 nM. For the same compound, the concentration [25] was 92700 nM, the concentration [26] was 1300 nM and the concentration [27] was 7200 nM. The concentration [28] was 1900 nM, the concentration [29] was 92100 nM and the concentration [30] was 2800 nM. The concentration [31] was 2700 nM, the concentration [32] was 500 nM and the concentration [33] was 151000 nM. For the same compound, the concentration [34] was 22800 nM and the concentration [35] was 400 nM.

Reference: ChEMBL document CHEMBL4414545, “Beta-Glucuronidase Catalyzes Deconjugation and Activation of Curcumin-Glucuronide in Bone” (J Nat Prod, 2019)
